{"source": "ChEMBL document CHEMBL4308915", "about": "“Synthesis of novel pyrazoline derivatives and the evaluation of death mechanisms involved in their antileukemic activity” (Bioorg Med Chem, 2019)", "key": {"K562 [1]": {"test_system": "K562", "assay": "Induction of apoptosis in human K562 cells assessed as increase in chromatin condensation at 55.7 uM by acridine orange/ethidium bromide staining-based fluorescence microscopic analysis", "assay_type": "functional, cell-based"}, "K562 [2]": {"test_system": "K562", "assay": "Induction of apoptosis in human K562 cells at 55.7 uM after 12 hrs by Annexin-V FITC staining-based flow cytometry relative to control", "assay_type": "functional"}, "K562 [3]": {"test_system": "K562", "assay": "Cytotoxicity against human K562 cells assessed as reduction in cell viability after 48 hrs by MTT assay", "assay_type": "functional, cell-based", "conditions": "K562, 48 h"}, "PBMC": {"test_system": "PBMC", "assay": "Cytotoxicity against human PBMC assessed as reduction in cell viability after 72 hrs by MTT assay", "assay_type": "cell-based"}, "Jurkat [4]": {"test_system": "Jurkat", "assay": "Induction of apoptosis in human Jurkat cells assessed as increase in membrane blebbing at 33.7 uM by acridine orange/ethidium bromide staining-based fluorescence microscopic analysis", "assay_type": "functional, cell-based"}, "Jurkat [5]": {"test_system": "Jurkat", "assay": "Induction of apoptosis in human Jurkat cells assessed as increase in AIF release at 33.7 uM after 12 hrs by flow cytometric analysis relative to control", "assay_type": "functional"}, "Daudi [6]": {"test_system": "Daudi", "assay": "Cytotoxicity against human Daudi cells assessed as reduction in cell viability after 72 hrs by MTT assay", "assay_type": "functional, cell-based"}, "Jurkat [7]": {"test_system": "Jurkat", "assay": "Induction of DNA fragmentation in human Jurkat cells assessed as increase in ladder formation at 33.7 uM after 12 hrs by ethidium bromide staining based agarose gel electrophoresis method", "assay_type": "functional, cell-based"}, "Jurkat [8]": {"test_system": "Jurkat", "assay": "Induction of apoptosis in human Jurkat cells assessed as increase in caspase-3 expression at 33.7 uM after 12 hrs by flow cytometric analysis relative to control", "assay_type": "functional"}, "K562 [9]": {"test_system": "K562", "assay": "Cell cycle arrest in human K562 cells assessed as increase in accumulation at G0/G1 phase at 55.7 uM after 12 hrs by propidium iodide/RNAse staining based flow cytometric analysis relative to control", "assay_type": "functional"}, "Jurkat [10]": {"test_system": "Jurkat", "assay": "Induction of apoptosis in human Jurkat cells assessed as increase in FasR expression at 33.7 uM after 12 hrs by flow cytometric analysis relative to control", "assay_type": "functional"}, "Daudi [11]": {"test_system": "Daudi", "assay": "Cytotoxicity against human Daudi cells assessed as reduction in cell viability after 24 hrs by MTT assay", "assay_type": "functional, cell-based", "in_short": "(§1)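 MTT viability after 24 h exposure. Cells seeded at 5x10^4 per well and tested at 1-100 µM. Optical density of untreated cells set as 100% viable. IC50 derived by curve fitting. PBMC from healthy non-smoking volunteers, isolated by Ficoll-Hypaque.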"}, "B16-F10": {"test_system": "B16-F10", "assay": "Cytotoxicity against mouse B16F10 cells assessed as reduction in cell viability after 48 hrs by MTT assay", "assay_type": "functional, cell-based", "conditions": "B16-F10, 48 h"}, "[12]": {"assay": "Hemolytic activity in human RBC at 1 time IC50 relative to control", "assay_type": "ADME, cell-based, Erythrocyte", "conditions": "red blood cells (erythrocytes), read-out: Activity", "in_short": "(§2)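 RBC from healthy non-smoking volunteers incubated with increasing concentrations of the selected pyrazolines. Saline served as the 0% lysis control and distilled water as the 100% lysis control. Percent hemolysis calculated relative to these controls.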"}, "Jurkat [13]": {"test_system": "Jurkat", "assay": "Induction of apoptosis in human Jurkat cells assessed as increase in chromatin condensation at 33.7 uM by acridine orange/ethidium bromide staining-based fluorescence microscopic analysis", "assay_type": "functional, cell-based"}, "[14]": {"assay": "Hemolytic activity in human RBC at 3 times IC50 relative to control", "assay_type": "ADME, cell-based, Erythrocyte", "conditions": "red blood cells (erythrocytes), read-out: Activity", "in_short": "as §2"}, "Jurkat [15]": {"test_system": "Jurkat", "assay": "Antiproliferative activity against human Jurkat cells assessed as reduction in KI-67 expression at 33.7 uM after 12 hrs by flow cytometric analysis", "assay_type": "functional, cell-based"}, "Jurkat [16]": {"test_system": "Jurkat", "assay": "Induction of apoptosis in human Jurkat cells assessed as reduction in cells with intact mitochondrial membrane potential at 33.7 uM after 12 hrs by flow cytometric analysis relative to control", "assay_type": "functional", "set-up": "scale not given: the % may be the effect or the level left"}, "K562 [17]": {"test_system": "K562", "assay": "Induction of apoptosis in human K562 cells assessed as decrease in survivin level at 55.7 uM after 12 hrs by flow cytometric analysis relative to control", "assay_type": "functional"}, "Jurkat [18]": {"test_system": "Jurkat", "assay": "Cytotoxicity against human Jurkat cells assessed as reduction in cell viability after 48 hrs by MTT assay", "assay_type": "functional, cell-based"}, "K562 [19]": {"test_system": "K562", "assay": "Induction of apoptosis in human K562 cells assessed as increase in membrane blebbing at 55.7 uM by acridine orange/ethidium bromide staining-based fluorescence microscopic analysis", "assay_type": "functional, cell-based"}, "K562 [20]": {"test_system": "K562", "assay": "Induction of apoptosis in human K562 cells assessed as increase in FasR expression at 55.7 uM after 12 hrs by flow cytometric analysis relative to control", "assay_type": "functional"}, "K562 [21]": {"test_system": "K562", "assay": "Cytotoxicity against human K562 cells assessed as reduction in cell viability after 72 hrs by MTT assay", "assay_type": "functional, cell-based", "conditions": "K562, 72 h"}, "[22]": {"assay": "(§3) Cytotoxicity against acute leukemia patient-derived bone marrow cells assessed as reduction in cell viability after 24 hrs", "assay_type": "functional, cell-based", "conditions": "Homo sapiens", "in_short": "(§4)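 Mononuclear cells from acute leukemia patient samples (peripheral blood or bone marrow, taken before first treatment at diagnosis or relapse) isolated by Ficoll-Hypaque.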"}, "Homo sapiens": {"species_on_record": "Homo sapiens", "assay": "as §3", "assay_type": "functional, cell-based", "in_short": "as §4"}, "K562 [23]": {"test_system": "K562", "assay": "Induction of apoptosis in human K562 cells assessed as increase in loss of membrane integrity at 55.7 uM by acridine orange/ethidium bromide staining-based fluorescence microscopic analysis", "assay_type": "functional, cell-based"}, "K562 [24]": {"test_system": "K562", "assay": "Cytotoxicity against human K562 cells assessed as reduction in cell viability after 24 hrs by MTT assay", "assay_type": "functional, cell-based", "conditions": "K562, 24 h", "in_short": "as §1"}}, "note": "Activity calls are given as the source filed them. The calls are words filed in the database; no cut-off is given here.", "data": [{"smiles": "COc1cc(C2=NN(C(C)=O)C(c3ccc4ccccc4c3)C2)cc(OC)c1OC", "note": "(configuration not stated)", "values": [{"measurement": "Activity", "setting": "K562 [1]", "value": "Active"}, {"measurement": "Activity", "setting": "K562 [2]", "value": 18.8, "unit": "%"}, {"measurement": "IC50", "setting": "K562 [3]", "value": 21.9, "unit": "µM"}, {"measurement": "IC50", "setting": "PBMC", "value": 55.3, "unit": "µM"}, {"measurement": "Activity", "setting": "Jurkat [4]", "value": "Active"}, {"measurement": "Activity", "setting": "Jurkat [5]", "value": 6, "unit": "%"}, {"measurement": "IC50", "setting": "Daudi [6]", "value": 5.1, "unit": "µM"}, {"measurement": "Activity", "setting": "Jurkat [7]", "value": "Active"}, {"measurement": "Activity", "setting": "Jurkat [8]", "value": 6.6, "unit": "%"}, {"measurement": "Activity", "setting": "K562 [9]", "value": 7.4, "unit": "%"}, {"measurement": "Activity", "setting": "Jurkat [10]", "value": 30.3, "unit": "%"}, {"measurement": "IC50", "setting": "Daudi [11]", "value": 46.2, "unit": "µM"}, {"measurement": "IC50", "setting": "B16-F10", "value": 56.6, "unit": "µM"}, {"measurement": "hemolysis at 1 times IC50", "setting": "[12]", "value": 1.9, "unit": "%"}, {"measurement": "Activity", "setting": "Jurkat [13]", "value": "Active"}, {"measurement": "hemolysis at 3 times IC50", "setting": "[14]", "value": 1.6, "unit": "%"}, {"measurement": "Activity", "setting": "Jurkat [15]", "value": "Active"}, {"measurement": "Activity", "setting": "Jurkat [16]", "value": 41, "unit": "%"}, {"measurement": "Activity", "setting": "K562 [17]", "value": 22.2, "unit": "%"}, {"measurement": "IC50", "setting": "Jurkat [18]", "value": 27.7, "unit": "µM"}, {"measurement": "Activity", "setting": "K562 [19]", "value": "Active"}, {"measurement": "Activity", "setting": "K562 [20]", "value": 34.3, "unit": "%"}, {"measurement": "IC50", "setting": "K562 [21]", "value": 15.5, "unit": "µM"}, {"measurement": "IC50", "setting": "[22]", "value": "16.2 to 44.6", "unit": "µM"}, {"measurement": "Activity", "setting": "Homo sapiens", "value": "Dose-dependent effect"}, {"measurement": "Activity", "setting": "K562 [23]", "value": "Active"}, {"measurement": "IC50", "setting": "K562 [24]", "value": 55.7, "unit": "µM"}]}]}
